The test system of assay [1] is U-937. In words: Ability to inhibit [3H]anandamide uptake in human lymphoma U937 cells. The assay is classed as functional, cell-based. The method, boiled down: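 IC50 values come from three independent experiments, each run in triplicate, and are reported as mean ± standard error.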
For assay [2], the target named is Transient receptor potential cation channel subfamily V member 1 (Rattus norvegicus, UniProt O35433). Kind of assay: Binding affinity to vanilloid VR1 receptor using [3H]resiniferatoxin ([3H]-RTX) in rat spinal cord membranes. It counts as cell membranes, Membrane. The method, boiled down: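 Radioligand displacement binding used these systems: CB1, rat cerebellum membranes with [3H]WIN55212-2; CB2, HEK293EBNA cells transfected with the human CB2 receptor, with [3H]CP55940; VR1, rat spinal cord membranes with [3H]RTX. Ki values come from two independent experiments, each run in triplicate, and are reported as mean ± standard error.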
Chain of Transient receptor potential cation channel subfamily V member 1 (O35433 whole entry): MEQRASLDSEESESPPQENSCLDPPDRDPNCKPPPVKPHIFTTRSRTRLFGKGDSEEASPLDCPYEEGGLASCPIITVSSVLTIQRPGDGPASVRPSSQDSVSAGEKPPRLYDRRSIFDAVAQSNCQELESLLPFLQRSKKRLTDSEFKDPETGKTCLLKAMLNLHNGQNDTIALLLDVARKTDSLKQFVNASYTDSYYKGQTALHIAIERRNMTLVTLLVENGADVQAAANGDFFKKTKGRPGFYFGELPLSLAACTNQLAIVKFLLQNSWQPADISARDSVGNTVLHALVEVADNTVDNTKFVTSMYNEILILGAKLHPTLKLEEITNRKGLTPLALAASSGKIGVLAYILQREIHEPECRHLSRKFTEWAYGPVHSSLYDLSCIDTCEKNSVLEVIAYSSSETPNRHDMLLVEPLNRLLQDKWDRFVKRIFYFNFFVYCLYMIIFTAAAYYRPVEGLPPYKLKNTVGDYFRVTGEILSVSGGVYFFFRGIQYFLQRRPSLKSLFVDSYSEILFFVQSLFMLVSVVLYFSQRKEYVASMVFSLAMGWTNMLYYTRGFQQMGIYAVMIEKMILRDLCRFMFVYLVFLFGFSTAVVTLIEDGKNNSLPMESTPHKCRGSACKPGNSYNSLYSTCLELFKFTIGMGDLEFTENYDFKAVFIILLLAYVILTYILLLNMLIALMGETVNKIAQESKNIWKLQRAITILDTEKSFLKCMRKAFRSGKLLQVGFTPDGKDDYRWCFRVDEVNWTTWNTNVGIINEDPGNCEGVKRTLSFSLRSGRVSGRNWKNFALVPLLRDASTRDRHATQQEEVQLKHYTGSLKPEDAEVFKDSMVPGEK

The target in a further assay is Cannabinoid receptor 2 (Homo sapiens, UniProt P34972). Kind of assay: Binding affinity to human CB2 cannabinoid receptor using [3H]CP-55940 in HEK293 EBNA transfected cells. It counts as cell-based.
Chain of Cannabinoid receptor 2 (P34972 whole entry): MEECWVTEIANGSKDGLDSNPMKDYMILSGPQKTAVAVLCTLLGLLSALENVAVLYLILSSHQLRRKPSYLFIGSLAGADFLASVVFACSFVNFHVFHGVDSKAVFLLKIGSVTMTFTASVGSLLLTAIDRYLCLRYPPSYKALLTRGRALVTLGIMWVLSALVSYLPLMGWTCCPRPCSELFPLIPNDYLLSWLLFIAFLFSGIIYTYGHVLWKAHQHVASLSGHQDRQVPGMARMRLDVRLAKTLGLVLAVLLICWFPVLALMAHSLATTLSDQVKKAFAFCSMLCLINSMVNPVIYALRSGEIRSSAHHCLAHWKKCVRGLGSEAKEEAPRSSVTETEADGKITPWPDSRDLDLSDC
A further assay addresses Cannabinoid receptor 1 (Rattus norvegicus, UniProt P20272). Kind of assay: Binding affinity to CB1 cannabinoid receptor using [3H]WIN-55212-2 in rat cerebellum membranes. It counts as cell membranes, Membrane.
Assay [3] has as its system U-937. Kind of assay: Ability to inhibit [3H]anandamide uptake in human lymphoma U937 cells; inactive. It counts as functional, cell-based.

We go through 13 compounds from ChEMBL document CHEMBL1134315 (J Med Chem, 2001).

Usually pIC50 stands for the negative decadic logarithm of the IC50, by convention in mol/L. A low value points to a large IC50. The term pKi denotes the negative decadic logarithm of the Ki, by convention in mol/L. Low values mean a large Ki, high ones a small Ki.

pIC50, pKi: −log10 of the molar value.

Chain of Cannabinoid receptor 1 (P20272 whole entry): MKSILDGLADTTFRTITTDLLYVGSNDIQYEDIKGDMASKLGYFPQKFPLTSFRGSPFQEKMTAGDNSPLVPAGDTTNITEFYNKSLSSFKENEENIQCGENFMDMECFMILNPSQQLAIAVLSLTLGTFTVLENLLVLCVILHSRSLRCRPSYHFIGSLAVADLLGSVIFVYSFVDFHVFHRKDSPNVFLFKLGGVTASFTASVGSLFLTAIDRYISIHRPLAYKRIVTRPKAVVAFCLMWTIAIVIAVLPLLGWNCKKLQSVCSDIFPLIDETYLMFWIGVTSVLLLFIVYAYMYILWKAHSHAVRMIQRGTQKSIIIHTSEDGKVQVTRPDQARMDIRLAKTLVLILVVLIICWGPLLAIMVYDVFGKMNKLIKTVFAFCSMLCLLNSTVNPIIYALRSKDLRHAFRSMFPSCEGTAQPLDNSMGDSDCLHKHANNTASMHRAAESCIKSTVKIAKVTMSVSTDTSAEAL

Regarding `CCCCC/C=C\C/C=C\C/C=C\C/C=C\CCCC(=O)NCc1ccoc1`, the negative logarithm of the IC50 (pIC50) with U-937 [1] is 6.10. For the same compound, the pKi was less than 5.30 in assay [2], 7.17 at Cannabinoid receptor 2 and less than 6.00 on Cannabinoid receptor 1.

In the case of `CCCCC/C=C\C/C=C\C/C=C\C/C=C\CCCC(=O)OCc1cccs1`, the IC50 entry in the assay on U-937 [3] is “Not Active”. Further, the figures for the pKi (in assay [2]; on Cannabinoid receptor 2; at Cannabinoid receptor 1) were less than 5.30, less than 6.00 and less than 6.00, respectively.

In turn, `CCCCC/C=C\C/C=C\C/C=C\C/C=C\CCCC(=O)NCc1cccn1C` had a negative-log IC50 (pIC50) in the assay with U-937 [1] of 5.30. Besides, the results for the negative-log Ki (pKi) (in assay [2]; on Cannabinoid receptor 2; on Cannabinoid receptor 1) were less than 5.30, 7.15 and 6.91, respectively.

For the compound `CCCCC/C=C\C/C=C\C/C=C\C/C=C\CCCC(=O)OCC1CCOC1` (configuration not stated), the figures for the pKi (in assay [2]; at Cannabinoid receptor 2) were less than 5.30 and less than 6.00, respectively.

Compound `CCCCC/C=C\C/C=C\C/C=C\C/C=C\CCCC(=O)OCc1ccsc1` had a pIC50 in the assay on U-937 [1] of 5.52. Further, the negative logarithm of the Ki (pKi) is less than 5.30 in assay [2], less than 6.00 on Cannabinoid receptor 2 and less than 6.00 on Cannabinoid receptor 1.

`CCCCC/C=C\C/C=C\C/C=C\C/C=C\CCCC(=O)Nc1ccc(O)cc1` had a pIC50 in the assay on U-937 [1] of 5.40. Also, the figures for the negative-log Ki (pKi) (in assay [2]; on Cannabinoid receptor 2; on Cannabinoid receptor 1) were less than 5.30, less than 6.00 and less than 6.00, respectively.

For the compound `CCCCC/C=C\C/C=C\C/C=C\C/C=C\CCCC(=O)OCC1CCCO1` (configuration not stated), in the assay with U-937 [1], the negative logarithm of the IC50 (pIC50) was 4.74. For the same compound, the figures for the pKi (in assay [2]; on Cannabinoid receptor 2; at Cannabinoid receptor 1) were less than 5.30, less than 6.00 and less than 6.00, respectively.

The compound `CCCCC/C=C\C/C=C\C/C=C\C/C=C\CCCC(=O)NCc1cccs1` showed a negative logarithm of the IC50 (pIC50) in the assay on U-937 [1] of 5.24. The negative logarithm of the Ki (pKi) in assay [2] is less than 5.30; on Cannabinoid receptor 2 it was less than 6.00; on Cannabinoid receptor 1, less than 6.00.

In the assay on U-937 [1], `CCCCC/C=C\C/C=C\C/C=C\C/C=C\CCCC(=O)NCC1CCCO1` (configuration not stated) had a negative-log IC50 (pIC50) of 5.10. Further, the pKi in assay [2] was less than 5.30; at Cannabinoid receptor 2, less than 6.00; on Cannabinoid receptor 1, less than 6.00.

Take `CCCCC/C=C\C/C=C\C/C=C\C/C=C\CCCC(=O)NCCO` [ANANDAMIDE]: in assay [2], the negative logarithm of the Ki (pKi) is 6.77.

In turn, `CCCCC/C=C\C/C=C\C/C=C\C/C=C\CCCC(=O)OCc1ccoc1` had a pIC50 in the assay with U-937 [1] of 4.85. In addition, the figures for the pKi (in assay [2]; at Cannabinoid receptor 2; at Cannabinoid receptor 1) were more than 5.30, less than 6.00 and less than 6.00, respectively.

`CCCCC/C=C\C/C=C\C/C=C\C/C=C\CCCC(=O)NCc1ccco1` showed a pIC50 with U-937 [1] of 5.30. The negative-log Ki (pKi) in assay [2] was more than 5.30; on Cannabinoid receptor 2, less than 6.00; at Cannabinoid receptor 1 it was less than 6.00.

In the assay on U-937 [1], `CCCCC/C=C\C/C=C\C/C=C\C/C=C\CCCC(=O)OCc1ccco1` gave a negative-log IC50 (pIC50) of 4.62. In addition, the pKi in assay [2] was less than 5.30; at Cannabinoid receptor 2, less than 6.00; at Cannabinoid receptor 1, less than 6.00.
